ChEMBL document CHEMBL3784976 (J Med Chem, 2016)
One block for each compound: values may come before it.

Columns and labels:
[1] = biological target: T1, Transient receptor potential cation channel subfamily A member 1 (Homo sapiens, UniProt O75762); experiment: Antagonist activity at human TRPA1 expressed in tetracycline-inducible T-REx expression system transfected CHO cells assessed as inhibition of AITC-induced Ca2+ influx preincubated for 2 mins followed by AITC addition measured for 2 mins by Fluo-4 dye based FLIPR assay; assay type: cell-based
[2] = biological target: T2, Transient receptor potential cation channel subfamily A member 1 (Rattus norvegicus, UniProt Q6RI86); experiment: Antagonist activity at rat TRPA1 expressed in tetracycline-inducible T-REx expression system transfected CHO cells assessed as inhibition of AITC-induced Ca2+ influx preincubated for 2 mins followed by AITC addition measured for 2 mins by Fluo-4 dye based FLIPR assay; assay type: cell-based
[3] = Apparent intrinsic clearance in rat liver microsomes; assay type: ADME; details: read-out: CLH(app)
[4] = Apparent intrinsic clearance in human liver microsomes; assay type: ADME; details: read-out: CLH(app)
Rattus norvegicus [5] = experiment: fCmax in rat at 30 mg/kg, po; assay type: ADME, organism-based; details: in vivo
Summary of the method: (§1)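 Rats dosed orally at 30 mg/kg, or 10 mg/kg for one analogue, in 1% Tween 80/2% HPMC/97% water with methanesulfonic acid, pH 2.2.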

[6] = Cmax in rat at 30 mg/kg, po; assay type: ADME, organism-based; set-up: dose 30 mg/kg, route oral; details: in vivo
Summary of the method: (§2)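 Rat oral PK at 30 mg/kg (10 mg/kg for one analogue) in 1% Tween 80/2% HPMC/97% water with methanesulfonic acid, pH 2.2.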

[7] = Fraction unbound in rat plasma; assay type: ADME, cell-free
[8] = biological target: T2, Transient receptor potential cation channel subfamily A member 1; experiment: Antagonist activity at rat TRPA1 expressed in tetracycline-inducible T-REx expression system transfected CHO cells assessed as inhibition of AITC-induced 45Ca2+ uptake preincubated for 1 min followed by AITC addition measured after 12 mins; assay type: cell-based
[9] = biological target: T1, Transient receptor potential cation channel subfamily A member 1; experiment: Antagonist activity at human TRPA1 expressed in tetracycline-inducible T-REx expression system transfected CHO cells assessed as inhibition of AITC-induced 45Ca2+ uptake preincubated for 1 min followed by AITC addition measured after 12 mins; assay type: cell-based
[10] = biological target: T2, Transient receptor potential cation channel subfamily A member 1; experiment: Agonist activity at rat TRPA1 expressed in tetracycline-inducible T-REx expression system transfected CHO cells by 45Ca2+ uptake assay; assay type: cell-based
[11] = biological target: T1, Transient receptor potential cation channel subfamily A member 1; experiment: Agonist activity at human TRPA1 expressed in tetracycline-inducible T-REx expression system transfected CHO cells by 45Ca2+ uptake assay; assay type: cell-based
[12] = Clearance in rat at 0.5 mg/kg, iv as single dose; assay type: ADME, organism-based; details: in vivo
Rattus norvegicus [13] = experiment: Unbound clearance in rat at 0.5 mg/kg, iv as single dose; assay type: ADME, organism-based; details: in vivo
Summary of the method: (§3)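 Single intravenous dose of 0.5 mg/kg given to rats, formulated in 100% DMSO.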

[14] = Volume of distribution at steady state in rat at 0.5 mg/kg, iv as single dose; assay type: ADME, organism-based; details: in vivo, read-out: Vdss; summary of the method: as §3
[15] = Half life in rat at 0.5 mg/kg, iv administered as single dose; assay type: ADME, organism-based; details: in vivo; summary of the method: as §3
[16] = AUC (infinity) in rat at 30 mg/kg, po; assay type: ADME, organism-based; set-up: dose 30 mg/kg, time infinity, route oral; details: in vivo; summary of the method: as §2
[17] = Tmax in rat at 30 mg/kg, po; assay type: ADME, organism-based; details: in vivo; summary of the method: as §1
[18] = Half life in rat at 30 mg/kg, po; assay type: ADME, organism-based; details: in vivo; summary of the method: as §1
[19] = Oral bioavailability in rat at 30 mg/kg; assay type: ADME, organism-based; details: in vivo; summary of the method: as §1
[20] = Ratio of fCmax in rat at 30 mg/kg, po to IC50 for rat TRPA1 expressed in tetracycline-inducible T-REx expression system transfected CHO cells by 45Ca2+ uptake assay
[21] = AUC (infinity) in rat at 10 mg/kg, po; assay type: ADME, organism-based; set-up: dose 10 mg/kg, time infinity, route oral; details: in vivo; summary of the method: as §2
Rattus norvegicus [22] = experiment: fCmax in rat at 10 mg/kg, po; assay type: ADME, organism-based; details: in vivo; summary of the method: as §1
[23] = Tmax in rat at 10 mg/kg, po; assay type: ADME, organism-based; details: in vivo; summary of the method: as §1
[24] = Half life in rat at 10 mg/kg, po; assay type: ADME, organism-based; details: in vivo; summary of the method: as §1
[25] = Cmax in rat at 10 mg/kg, po; assay type: ADME, organism-based; set-up: dose 10 mg/kg, route oral; details: in vivo; summary of the method: as §2
[26] = Ratio of fCmax in rat at 10 mg/kg, po to IC50 for rat TRPA1 expressed in tetracycline-inducible T-REx expression system transfected CHO cells by 45Ca2+ uptake assay
Summary of the method: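 Rat oral PK dosed at 10 mg/kg in 1% Tween 80/2% HPMC/97% water/methanesulfonic acid pH 2.2. Unbound Cmax divided by rat TRPA1 45Ca2+ IC50.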

T2 sequence (Q6RI86 whole entry): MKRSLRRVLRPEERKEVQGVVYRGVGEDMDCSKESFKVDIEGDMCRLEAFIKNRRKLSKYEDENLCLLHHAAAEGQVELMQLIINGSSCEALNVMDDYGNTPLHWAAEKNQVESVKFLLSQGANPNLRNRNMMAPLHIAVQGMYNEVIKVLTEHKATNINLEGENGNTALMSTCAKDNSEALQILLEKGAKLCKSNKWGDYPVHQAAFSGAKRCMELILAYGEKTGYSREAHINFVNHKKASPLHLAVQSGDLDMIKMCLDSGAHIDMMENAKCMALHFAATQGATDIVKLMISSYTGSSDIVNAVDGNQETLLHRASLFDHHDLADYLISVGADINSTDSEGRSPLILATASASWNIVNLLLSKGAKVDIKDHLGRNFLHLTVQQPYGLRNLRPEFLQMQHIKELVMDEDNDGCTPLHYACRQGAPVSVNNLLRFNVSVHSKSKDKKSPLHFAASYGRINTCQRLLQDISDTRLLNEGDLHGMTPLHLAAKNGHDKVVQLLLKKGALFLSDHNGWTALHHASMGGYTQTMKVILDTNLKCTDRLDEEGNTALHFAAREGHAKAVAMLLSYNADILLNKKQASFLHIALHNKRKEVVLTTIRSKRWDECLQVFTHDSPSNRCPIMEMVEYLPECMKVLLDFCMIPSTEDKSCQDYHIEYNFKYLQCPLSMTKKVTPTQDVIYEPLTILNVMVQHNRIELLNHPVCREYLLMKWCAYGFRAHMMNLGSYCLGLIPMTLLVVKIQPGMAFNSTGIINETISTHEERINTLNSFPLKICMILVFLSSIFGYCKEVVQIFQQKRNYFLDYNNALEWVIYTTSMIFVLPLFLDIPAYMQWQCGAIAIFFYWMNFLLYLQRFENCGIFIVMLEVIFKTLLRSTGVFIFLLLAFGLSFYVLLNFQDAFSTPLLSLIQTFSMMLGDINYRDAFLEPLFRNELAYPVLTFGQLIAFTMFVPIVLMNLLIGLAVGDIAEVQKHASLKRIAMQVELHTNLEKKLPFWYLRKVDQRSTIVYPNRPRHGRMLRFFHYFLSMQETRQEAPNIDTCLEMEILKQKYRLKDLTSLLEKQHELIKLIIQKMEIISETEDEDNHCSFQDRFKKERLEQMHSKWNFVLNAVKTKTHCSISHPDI
T1 sequence (O75762 whole entry): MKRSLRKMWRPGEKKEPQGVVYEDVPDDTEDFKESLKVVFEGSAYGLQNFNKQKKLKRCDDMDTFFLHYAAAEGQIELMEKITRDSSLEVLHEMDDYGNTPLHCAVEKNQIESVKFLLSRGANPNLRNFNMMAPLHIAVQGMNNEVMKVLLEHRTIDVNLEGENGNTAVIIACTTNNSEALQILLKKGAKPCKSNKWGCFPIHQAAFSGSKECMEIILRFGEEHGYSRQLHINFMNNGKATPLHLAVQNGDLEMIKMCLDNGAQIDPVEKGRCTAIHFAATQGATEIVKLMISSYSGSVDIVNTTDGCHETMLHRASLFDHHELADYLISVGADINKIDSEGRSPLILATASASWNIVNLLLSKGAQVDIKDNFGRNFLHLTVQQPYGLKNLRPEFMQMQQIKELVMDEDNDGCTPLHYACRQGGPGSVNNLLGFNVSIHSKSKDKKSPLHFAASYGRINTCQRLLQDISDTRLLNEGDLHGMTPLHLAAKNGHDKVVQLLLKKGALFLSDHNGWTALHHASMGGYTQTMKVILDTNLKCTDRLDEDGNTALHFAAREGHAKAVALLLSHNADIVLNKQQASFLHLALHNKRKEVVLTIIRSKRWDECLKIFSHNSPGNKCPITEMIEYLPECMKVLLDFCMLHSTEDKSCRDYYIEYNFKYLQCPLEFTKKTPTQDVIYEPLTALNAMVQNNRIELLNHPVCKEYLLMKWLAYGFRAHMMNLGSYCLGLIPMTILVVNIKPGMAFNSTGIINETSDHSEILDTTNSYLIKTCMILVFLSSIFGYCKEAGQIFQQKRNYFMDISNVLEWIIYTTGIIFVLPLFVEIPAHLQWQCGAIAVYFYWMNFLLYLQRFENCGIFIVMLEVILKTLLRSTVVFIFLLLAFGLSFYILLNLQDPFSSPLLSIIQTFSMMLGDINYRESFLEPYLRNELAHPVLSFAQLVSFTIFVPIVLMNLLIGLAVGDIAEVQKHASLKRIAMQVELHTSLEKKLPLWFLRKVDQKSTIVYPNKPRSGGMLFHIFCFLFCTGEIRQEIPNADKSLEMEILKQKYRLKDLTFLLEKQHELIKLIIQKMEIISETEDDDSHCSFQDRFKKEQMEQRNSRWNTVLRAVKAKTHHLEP

SMILES: Cc1cccc2c(=O)n(CC(=O)NCCc3ccccc3)cnc12
IC50 [1]: > 8330 nM

SMILES: O=C(Cn1cnc2c(F)cccc2c1=O)NCCc1ccc(Cl)cc1
IC50 [1]: 1330 nM | IC50 [2]: 791 nM | microsomal CLint [3]: 186 µL/min/mg | microsomal CLint [4]: 40 µL/min/mg

SMILES: Cc1cccc2c(=O)n(CC(=O)NCCc3ccc(Cl)cc3)cnc12
IC50 [1]: 802 nM | IC50 [2]: 358 nM | microsomal CLint [3]: 706 µL/min/mg | microsomal CLint [4]: 224 µL/min/mg

SMILES: COc1ccc(CCNC(=O)Cn2cnc3c(C)cccc3c2=O)cc1
IC50 [2]: 1370 nM

SMILES: COc1cccc2c(=O)n(CC(=O)NCCc3ccc(Cl)cc3)cnc12
IC50 [1]: 1460 nM | IC50 [2]: 2150 nM | microsomal CLint [3]: 455 µL/min/mg | microsomal CLint [4]: 34 µL/min/mg

Further lines, with some results ahead:

fCmax (Rattus norvegicus [5]): 1 µM | Cmax [6]: 10.3 µM | fraction unbound [7]: 0.093 | IC50 [1]: 156 nM | IC50 [2]: 89 nM | microsomal CLint [3]: 122 µL/min/mg | microsomal CLint [4]: 35 µL/min/mg | IC50 [8]: 411 nM | IC50 [9]: 1580 nM | EC50 [10]: > 40000 nM | EC50 [11]: > 40000 nM | clearance [12]: 36.7 mL/min/kg | CL free (Rattus norvegicus [13]): 400 mL/min/kg | Vd [14]: 1 L/kg | half-life [15]: 0.4 h | AUC(0-inf) [16]: 19.2 µM·h | Tmax [17]: 0.5 h | half-life [18]: 4 h | bioavailability [19]: 52%
SMILES: O=c1c2cccnc2ncn1Cc1noc(CCc2ccc(Cl)cc2)n1
Ratio [20]: 3

IC50 [1]: 165 nM | IC50 [2]: 274 nM | microsomal CLint [3]: < 14 µL/min/mg | microsomal CLint [4]: 76 µL/min/mg
SMILES: C/C(=C\c1nc(Cn2cnc3ncn(C)c3c2=O)no1)c1ccc(Cl)cc1

IC50 [1]: 201 nM | IC50 [2]: 56 nM | microsomal CLint [3]: 297 µL/min/mg | microsomal CLint [4]: 49 µL/min/mg
SMILES: N#Cc1cccc2c(=O)n(CC(=O)NCCc3ccc(Cl)cc3)cnc12

IC50 [1]: 70 nM | IC50 [2]: 112 nM | microsomal CLint [3]: 736 µL/min/mg | microsomal CLint [4]: 301 µL/min/mg
SMILES: Cc1cccc2ncn(CC(=O)NCCc3ccc(Cl)cc3)c(=O)c12

IC50 [1]: 41 nM | IC50 [2]: 31 nM | microsomal CLint [3]: 94 µL/min/mg | microsomal CLint [4]: 56 µL/min/mg
SMILES: O=c1c2cccnc2ncn1Cc1nc(CC(F)c2ccc(Cl)cc2)no1 (racemic)

fraction unbound [7]: 0.033 | IC50 [1]: 71 nM | IC50 [2]: 75 nM | microsomal CLint [3]: < 14 µL/min/mg | microsomal CLint [4]: < 14 µL/min/mg | AUC(0-inf) [21]: 117 µM·h | fCmax (Rattus norvegicus [22]): 0.2 µM | Tmax [23]: 2 h | half-life [24]: 10 h | Cmax [25]: 6.5 µM | IC50 [8]: 55 nM | IC50 [9]: 63 nM | EC50 [10]: > 40000 nM | EC50 [11]: > 40000 nM
SMILES: C/C(=C\c1noc(Cn2cnc3ncn(C)c3c2=O)n1)c1ccc(Cl)cc1
Ratio [26]: 4

IC50 [1]: 211 nM | IC50 [2]: 136 nM | microsomal CLint [3]: 44 µL/min/mg | microsomal CLint [4]: 19 µL/min/mg
SMILES: Cn1cnc2ncn(Cc3noc(CCc4ccc(Cl)cc4)n3)c(=O)c21
